# From PubChem
# Lmaj promast: reduces viability of Leishmania major promastigotes; resazurin fluorescence viability; inhibition, % at 10 µM; 200,000 compounds, 9% hits; AID 1063; in the data active = inhibition above about 50%;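 also: promastigotes grown with compound for 44 hours at 28 °C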
# Redox H2O2 prof: compounds producing H2O2 with reducing agent – biochemical, NIH compound library profiling, artefact control for MLSCN library redox annotation, primary screen | DTT-dependent redox cycling H2O2, phenol red/HRP absorbance; 100% = 100 µM peroxide control, 0% = buffer | activation, % at 10 µM | 200,000 compounds, 0.03% hits | AID 878;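 active = activation of at least 50% relative to the plate's high and low controls in the primary single-dose screen; inactive = activation below 50%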;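 also: compound incubated with DTT at 0.8 mM final as the reducing agent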
# T cruzi inh: blocks replication of Trypanosoma cruzi; 300,000 compounds, 1.4% hits; inhibition, % (test concentration not listed); AID 1885; T. cruzi beta-gal in NIH3T3, luminescence, 90 h;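 active = mean inhibition across valid replicates above about 55%, limit read from the data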;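 also: signal also drops with host cell toxicity which is not excluded here; 0% = plate median of DMSO wells and 100% = zero luminescence signal; higher percent means less beta-gal luminescence so fewer parasites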
#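 Incubation – ≥90 h infection period, 3 h prior cell attachment · System – NIH/3T3 fibroblasts plus reporter T. cruzi · Doses – compound pinned at 50 nL/well, DMSO · Read-out basis – percent inhibition of parasite-derived β-gal signal · Signal – luminescent β-galactosidase signal after 60 min lysis · Also added – 5000 T. cruzi trypomastigotes/well · Medium – Low-serum DMEM with 2% FBS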
# MPTP block: inhibitors of mitochondrial permeability transition pore. isolated mouse mitochondria, Ca2+ swelling absorbance, 30 min. inhibition, % at 10 µM. 360,000 compounds, 1.4% hits. AID 602449;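 active = inhibition of 50% or more, scaled per plate between neutral and stimulator controls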;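 also: 0% = DMSO wells given calcium and 100% = 1 mM EGTA wells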
# Lipid droplet: modulators of hepatic lipid droplet formation; AML12 mouse hepatocytes, oleate lipid droplets, BODIPY imaging; inhibition, % at 6.5 µM; 240,000 compounds, 0.4% hits; AID 1656;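 active = lipid droplet intensity inhibited by at least 50%, with more than 500 cells counted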
#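 Assay system: AML12 hepatocytes (mouse); Probe or stimulus: oleic acid at 100 µM to induce lipid droplet formation; Dosing: compound at 6.5 µM only; Schedule: compound with oleate, overnight; Detection: fluorescence imaging, 20x objective, two fields per well; Measure: % inhibition of lipid droplet signal.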
# An asterisk follows results filed as active; ? = inconclusive; . = not tested or not shown. The entries come from a sample that favours hits as a whole.
SMILES,Lmaj promast,Redox H2O2 prof,T cruzi inh,MPTP block,Lipid droplet
CC(C)CN(CC(C)C)c1ccc(C=C2C(=O)NC(=S)NC2=O)cc1[N+](=O)[O-],81*,2,-6,3,.
O=C1CC(=O)N(Cc2ccccc2)C(=S)N1,.,.,-2,0,.
c1ccc(CNC2CN3CCC2CC3)cc1 (stereo not given),.,.,.,-4,.
CC1CCCCN1C(=O)c1ccc(N2CC3CC(C2)c2cccc(=O)n2C3)c([N+](=O)[O-])c1 (stereo not given),65*,0,3,0,-9
CC(C)[C@]12O[C@H]1[C@@H]1O[C@]13[C@]1(O[C@H]1C[C@H]1C4=C(CC[C@@]13C)C(=O)OC4)[C@@H]2O,.,.,?,.,87*
Cc1ccc(C(=O)C2CN(C)CC2C(=O)c2ccc(C)cc2)cc1 (stereo not given),2,2,3,0,.
O=c1[nH]c(=O)n(-c2cccc3ccccc23)c(O)c1/C=N/N1CCCCCC1,.,.,-4,3,-14
COC(=O)C(O)(c1ccc(N(C)C(=O)c2ccc(Cl)c(Cl)c2)cc1)C(F)(F)F (stereo not given),64*,0,6,0,1
COC(=O)C(O)(c1ccc(N(C)C(=O)c2cccs2)cc1)C(F)(F)F (stereo not given),97*,0,-1,5,5
Clc1ccc(CSC(Cn2ccnc2)c2ccc(Cl)cc2Cl)cc1 (stereo not given),99*,2,50,6,-34
CCCCN1C(=O)NC(=O)C2(Cc3c(nc4ccccn4c3=O)N3CCc4ccccc4C32)C1=O (stereo not given),89*,1,19,2,.
COc1ccc(C(=O)N2CCOCC2)cc1S(=O)(=O)N1CCC(C)CC1,-4,3,-4,-1,0
CCOC(=O)c1c(N)n(CCCOC(=O)c2ccco2)c2nc3ccccc3nc12,82*,0,1,-1,2
COc1cc2c(cc1OC)CN(c1ccc([N+](=O)[O-])c(C(F)(F)F)c1)CC2,66*,0,-6,3,-2
CCOC(=O)C1(CCc2ccccc2)CCN(Cc2cccc3cnccc23)CC1,82*,12,25,10,-7
O=C1NC(=O)C2(CCCc3ccc(N(CCCl)CCCl)cc32)N1 (stereo not given),.,.,.,0,.
CCOC(=O)C1(CCOc2ccccc2)CCN(Cc2ccccc2OC)CC1,.,.,28,3,-19
COc1ccc(CCNCc2c(OC)ccc3ccccc23)cc1,.,.,32,1,-23
CC1(c2ccc(Cl)cc2Cl)OCC(Cn2cncn2)O1 (stereo not given),3,0,-26,0,-5
CCN(CC)c1ccc(CN2CC=C(c3ccc(F)cc3)CC2)cc1,96*,-18,44,5,-1
O=C(c1ccco1)c1cn(Cc2ccc(Cl)cc2)c2ccccc12,80*,0,-12,4,-19
C/C(=N\Nc1ccccc1)c1c(O)n(C)c(=O)n(C)c1=O,76*,0,53,1,-6
CC1CCC2[C@@H](C)C(=O)OC3O[C@]4(C)CCC1C32OO4 (stereo not given in full),.,.,1,-1,.
COc1ccc(CN2C(=O)NC(=O)/C(=C/c3ccc([N+](=O)[O-])o3)C2=O)cc1,11,-1,.,.,13
O=C(C[N+]12CCN(CC1)CC2)NCCc1ccc(Cl)cc1Cl,-3,0,-40,-2,2
SMILES,Lmaj promast,Redox H2O2 prof,T cruzi inh,MPTP block,Lipid droplet
COc1cc2c(cc1OC)C(C(=O)N(C)C1CCCCC1)C1CCCCN1C2=O (stereo not given),59*,0,5,0,0
Cc1ccsc1C(=O)C1CCCN(Cc2cnn(C)c2)C1 (stereo not given),34,-1,32,1,29
Cc1ccc(C(=O)C2CN3CCC2CC3)cc1 (stereo not given),74*,2,-18,-5,2
Cc1cccn2c(=O)c3c(nc12)N1CCCCCC1C1(C3)C(=O)N(C)C(=O)N(C)C1=O (stereo not given),.,.,21,1,0
CC(C)C(C)(NC(=O)c1cccn(Cc2ccc3c(c2)OC(F)(F)O3)c1=O)C(N)=O (stereo not given),-6,0,-16,0,-5
CSCc1nnc2n1-c1ccc(Cl)cc1C(c1ccccc1)=NC2,94*,0,-5,0,-4
O=C(Nc1ccc(Cl)cc1C(=O)c1ccccc1)c1ccccc1,69*,2,4,2,.
C[C@@H]1CN([C@@H](C)CO)C(=O)CCCn2nncc2CO[C@@H]1CN(C)C(=O)Oc1ccccc1,.,.,.,-3,.
N#Cc1cn(C2OC(CO)C(O)C2O)c2ncnc(N)c12 (stereo not given),.,.,.,-3,.
COc1ccc(Cn2c(N)c(C(=O)NCc3ccco3)c3nc4ccccc4nc32)cc1OC,59*,2,.,-4,.
COCCOC(=O)c1c(N)n(Cc2ccc(OC)cc2)c2nc3ccccc3nc12,89*,-1,27,0,-2
COc1cccc(CNCCc2cccc(F)c2)c1OC,.,.,59*,0,-5
c1ccc(CCN2CCCCC2)nc1,.,.,.,0,.
O=C(Cc1ccccc1)N1CCN(CC2CC3C=CC2C3)CC1 (stereo not given),67*,3,17,0,8
ClC1=C(Cl)C2(Cl)C3C(Cl)C=CC3C1(Cl)C2(Cl)Cl (stereo not given),.,.,.,-1,.
Cn1cc[n+](C)c1P(=S)(c1ccccc1)c1ccccc1,22,0,-8,-2,8
Nc1c(C(=O)NCC2CCCO2)c2nc3ccccc3nc2n1Cc1ccco1 (stereo not given),.,.,-6,2,22
CNc1ccc2nc3ccccc3[n+](C)c2c1,.,.,59*,17,-2
CCn1cc(CN2CCCC(C(=O)c3sccc3C)C2)cn1 (stereo not given),54*,-1,46,-1,-12
O=C(c1ccc(N2CC3CC(C2)c2cccc(=O)n2C3)c([N+](=O)[O-])c1)N1CCCCC1 (stereo not given),55*,0,-4,2,14
Cn1c(O)c(C(=O)c2ccccc2)c(=O)n(C)c1=O,-9,0,-1,4,16
CCOC(=O)c1c(N)n(Cc2ccc(OC)cc2)c2nc3ccccc3nc12,96*,1,9,.,.
CN1c2ccc([N+](=O)[O-])cc2CC2(C(=O)NC(=O)N(c3ccc(Br)cc3)C2=O)C1c1ccccc1 (stereo not given),75*,0,?,0,-6
CN(C)C1=NP(N(C)C)(N(C)C)=NC(c2ccccc2)=N1,10,0,-24,1,.
COc1ccc(CN2CCN(Cc3ccccc3F)CC2)cc1,.,.,44,1,2
CCCCCCOc1ccc(CN2CCN(CCO)CC2)cc1,99*,1,52,-1,-11
Nc1c(C(=O)OCC2CCCO2)c2nc3ccccc3nc2n1Cc1cccs1 (stereo not given),95*,-2,13,1,.
C=CCNC(=O)c1c(N)n(CCN2CCOCC2)c2nc3ccccc3nc12,39,-5,-6,-1,.
COc1ccc(C2SCC(=O)Nc3c2c(C)nn3-c2ccccc2)cc1OC (stereo not given),62*,2,3,1,.
O=C1NC(=O)N(Cc2ccco2)C(=O)/C1=C/C=C/c1ccco1,.,.,-12,0,9
